The source made the active and inactive calls. The rule behind the calls is not given here.
Columns and labels:
HaCaT [1] = assay: Antipyretic activity in human HaCaT cells assessed as inhibition of TNFalpha-induced PGE2 production at 100 uM pre-incubated for 2 hrs before TNFalpha stimulation for 24 hrs by ELISA; assay type: functional, cell-based
Outline: (§1)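 HaCaT keratinocytes, seeded at 1.5 × 10^5 cells/well and grown overnight, then serum-starved 12 h. Pretreated with compounds for 2 h, then stimulated 24 h with 20 ng/mL TNF-α; unstimulated cells as negative control. Supernatant PGE2 quantified by ELISA, absorbance 450 nm. Means ± SD of three independent experiments.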

HaCaT [2] = assay: Antipyretic activity in human HaCaT cells assessed as inhibition of TNFalpha-induced PGE2 production at 50 uM pre-incubated for 2 hrs before TNFalpha stimulation for 24 hrs by ELISA; assay type: functional, cell-based; outline: as §1
Mus musculus = assay: Antipyretic activity in ICR mouse assessed as suppression of LPS-induced febrile response measured at 10 mg/kg, po administered 30 mins before LPS injection and measured up to 6 hrs post LPS injection; assay type: functional, organism-based
Outline: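 Male 8-week-old ICR mice, 5 per group, reverse 12 h light/dark cycle. Compound suspended in 0.5% carboxymethyl cellulose, given orally 30 min before i.p. LPS (0.5 mg/kg in pyrogen-free PBS). Baseline rectal Tb from six readings over 2 h, then Tb followed to 6 h post-LPS. Each hour compared to LPS group, Student t-test, p < 0.05.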

HaCaT [3] = assay: Cytotoxicity in human HaCaT cells assessed as reduction in cell viability at 100 uM incubated for 2 4 hrs by MTT assay; assay type: cell-based
Outline: (§2)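 MTT viability in HaCaT cells seeded at 10^4 cells/well. After 12 h, compounds added in serum-free medium for 24 h, then MTT 4 h. Formazan dissolved in DMSO, absorbance read at 550 nm. Triplicate wells, experiments repeated at least three times.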

HaCaT [4] = assay: Cytotoxicity in human HaCaT cells assessed as reduction in cell viability at 50 uM incubated for 2 4 hrs by MTT assay; assay type: cell-based; outline: as §2
[5] = 50 uM, in the assay text read “at 50 uM” for “at 100 uM”

SMILES: CC(=O)c1c(O)c([C@@H]2O[C@H](CO)[C@@H](O)[C@H](O)[C@H]2O)c(O)c([C@@H]2O[C@H](CO)[C@@H](O)[C@H](O)[C@H]2O)c1O
- inhibition (HaCaT [1]; 100 uM): Active
- inhibition (HaCaT [2]): Active
- Activity (Mus musculus): Active
- Activity (HaCaT [3]): Non-Toxic

SMILES: CC(=O)c1c(O)c([C@@H]2O[C@H](CO)[C@@H](O)[C@H](O)[C@H]2O)c(O)c2c1O[C@@]1(C2)O[C@@H](CO)[C@H](O)[C@H]1O
- inhibition (HaCaT [1]; 100 uM): Active
- inhibition (HaCaT [2]): Active
- Activity (HaCaT [3]): Non-Toxic

SMILES: CC(=O)Oc1ccccc1C(=O)O
- inhibition (HaCaT [1]; 100 uM): Active

SMILES: COc1cc(/C=C/C(=O)OC[C@H]2O[C@@H](c3c(O)c(C(C)=O)c(O)c([C@@H]4O[C@H](COC(=O)/C=C/c5ccc(O)c(OC)c5)[C@@H](O)[C@H](O)[C@H]4O)c3O)[C@H](O)[C@@H](O)[C@@H]2O)ccc1O
- inhibition (HaCaT [1]; [5]): Active
- inhibition (HaCaT [2]): Active
- Activity (HaCaT [4]): Non-Toxic
- Activity (HaCaT [3]): Toxic

SMILES: CC(=O)c1c(O)c([C@@H]2O[C@H](CO)[C@@H](O)[C@H](O)[C@H]2O)c(O)c([C@@H]2O[C@H](COC(=O)/C=C/c3ccc(O)cc3)[C@@H](O)[C@H](O)[C@H]2O)c1O
- inhibition (HaCaT [1]; 100 uM): Active
- inhibition (HaCaT [2]): Active
- Activity (HaCaT [3]): Non-Toxic

SMILES: CC(=O)c1c(O)c([C@@H]2O[C@H](CO)[C@@H](O)[C@H](O)[C@H]2O)c(O)c2c1O[C@@]1(C2)O[C@H](CO)[C@@H](O)[C@@H]1O
- inhibition (HaCaT [1]; 100 uM): Active
- inhibition (HaCaT [2]): Active
- Activity (HaCaT [3]): Non-Toxic

SMILES: COc1cc(/C=C/C(=O)OC[C@H]2O[C@@H](c3c(O)c(C(C)=O)c(O)c([C@@H]4O[C@H](COC(=O)/C=C/c5ccc(O)cc5)[C@@H](O)[C@H](O)[C@H]4O)c3O)[C@H](O)[C@@H](O)[C@@H]2O)ccc1O
- inhibition (HaCaT [1]; [5]): Active
- inhibition (HaCaT [2]): Active
- Activity (HaCaT [4]): Non-Toxic
- Activity (HaCaT [3]): Toxic

SMILES: CC(=O)c1c(O)c([C@@H]2O[C@H](CO)[C@@H](O)[C@H](O)[C@H]2O)c(O)c2c1O[C@@]1(C2)O[C@H](CO)[C@H](O)[C@@H]1O
- inhibition (HaCaT [1]; 100 uM): Active
- inhibition (HaCaT [2]): Active
- Activity (HaCaT [3]): Non-Toxic

SMILES: CC(=O)c1c(O)c([C@@H]2O[C@H](CO)[C@@H](O)[C@H](O)[C@H]2O)c(O)c2c1O[C@]1(C2)O[C@H](CO)[C@@H](O)[C@H]1O
- inhibition (HaCaT [1]; 100 uM): Active
- inhibition (HaCaT [2]): Active
- Activity (HaCaT [3]): Non-Toxic

SMILES: CC(=O)c1c(O)c([C@@H]2O[C@H](COC(=O)/C=C/c3ccc(O)cc3)[C@@H](O)[C@H](O)[C@H]2O)c(O)c([C@@H]2O[C@H](COC(=O)/C=C/c3ccc(O)cc3)[C@@H](O)[C@H](O)[C@H]2O)c1O
- inhibition (HaCaT [1]; 100 uM): Active
- inhibition (HaCaT [2]): Active
- Activity (HaCaT [3]): Non-Toxic

SMILES: CC(=O)c1c(O)c([C@@H]2O[C@H](CO)[C@@H](O)[C@H](O)[C@H]2O)c(O)c([C@@H]2O[C@H](COC(=O)c3ccccc3)[C@@H](O)[C@H](O)[C@H]2O)c1O
- inhibition (HaCaT [1]; 100 uM): Active
- inhibition (HaCaT [2]): Active
- Activity (HaCaT [3]): Non-Toxic

SMILES: CC(=O)c1c(O)c([C@@H]2O[C@H](CO)[C@@H](O)[C@H](O)[C@H]2O)c(O)c([C@@H]2O[C@H](COC(=O)[C@H]3[C@H](C(=O)OC[C@H]4O[C@@H](c5c(O)c(C(C)=O)c(O)c([C@@H]6O[C@H](CO)[C@@H](O)[C@H](O)[C@H]6O)c5O)[C@H](O)[C@@H](O)[C@@H]4O)[C@@H](c4ccc(O)cc4)[C@@H]3c3ccc(O)cc3)[C@@H](O)[C@H](O)[C@H]2O)c1O
- inhibition (HaCaT [1]; 100 uM): Active
- inhibition (HaCaT [2]): Active
- Activity (HaCaT [3]): Non-Toxic

SMILES: COc1cc(/C=C/C(=O)OC[C@H]2O[C@@H](c3c(O)c(C(C)=O)c(O)c([C@@H]4O[C@H](CO)[C@@H](O)[C@H](O)[C@H]4O)c3O)[C@H](O)[C@@H](O)[C@@H]2O)ccc1O
- inhibition (HaCaT [1]; 100 uM): Active
- inhibition (HaCaT [2]): Active
- Activity (HaCaT [3]): Non-Toxic

SMILES: CC(=O)c1c(O)c([C@@H]2O[C@H](CO)[C@@H](O)[C@H](O)[C@H]2O)c(O)c2c1O[C@]1(C2)O[C@H](CO)[C@@H](O)[C@@H]1O
- inhibition (HaCaT [1]; 100 uM): Active
- inhibition (HaCaT [2]): Active
- Activity (HaCaT [3]): Non-Toxic

Reference: ChEMBL document CHEMBL4387794, “Constituents of the Edible Leaves of Melicope pteleifolia with Potential Analgesic Activity” (J Nat Prod, 2019)
